MC4R antagonist: antagonists of human melanocortin 4 receptor (MC4R) | AID 540295 | P32245 | inhibition, % at 6.5 µM | MC4R-expressing cells, MTII-stimulated cAMP, LANCE TR-FRET | hit rate 0.48% among 360,000;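 active means inhibition above its plate's cutoff, the mean of tested wells on that plate plus 3 SD, cut at about 29% in these data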;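 further: 0% = Melanotan II alone and 100% = Melanotan II plus saturating MCL0020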
Target sequence (P32245 whole entry, looked up): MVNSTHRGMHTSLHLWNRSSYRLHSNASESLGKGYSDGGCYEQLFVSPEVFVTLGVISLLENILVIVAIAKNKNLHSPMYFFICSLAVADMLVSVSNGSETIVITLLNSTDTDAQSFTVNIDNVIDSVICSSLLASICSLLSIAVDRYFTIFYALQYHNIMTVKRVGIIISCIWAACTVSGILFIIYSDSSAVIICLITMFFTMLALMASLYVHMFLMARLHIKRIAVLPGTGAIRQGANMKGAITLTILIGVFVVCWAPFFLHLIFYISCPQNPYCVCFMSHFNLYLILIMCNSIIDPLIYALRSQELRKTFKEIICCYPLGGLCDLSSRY
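System: U2OS-MC4R stable cell line; Technique: Eu-cAMP/anti-cAMP TR-FRET, emission 671 nm; Repeats: single well per compound; Also added: Melanotan II; Dosing: one concentration, 6.5 µM nominal; Schedule: 30-min compound, 1-h challenge, 1-h detection, room temperature.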
ATG4B inhibitor: ATG4B (human) cysteine protease inhibition; hit rate 0.51% among 340,000; inhibition, % at 8.33 µM; Q9Y4P1; AID 504462; ATG4B cleavage of LC3-PLA2, NBD-HPC fluorescence, 1 h; in the data active means inhibition above about 40%
MPTP block: blocks calcium-induced mitochondrial swelling; isolated mouse mitochondria, Ca2+ swelling absorbance, 30 min; inhibition, % at 10 µM; hit rate 1.4% among 360,000; AID 602449;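 active means inhibition of 50% or more, scaled per plate between neutral and stimulator controls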;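 further: 0% = DMSO wells given calcium and 100% = 1 mM EGTA wells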
SMARCA2 activ: activators of SMARCA2 function; hit rate 1% among 370,000; MG213 cells, MMTV-luciferase reporter, dexamethasone, overnight; activation, % at 9.1 µM; in the data active means activation above about 7.8%;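 further: 0% = vehicle wells and 100% = reference activator wells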
MC4R ag barr: agonists of human melanocortin 4 receptor (MC4R) beta-arrestin; P32245; activation, % at 8.9 µM; U2OS MC4R beta-arrestin complementation, luminescence; percent of melanotan II response, DMSO zero; hit rate 0.98% among 360,000;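 active means activation above a per-plate cutoff, the mean activation of sample wells on that plate plus 3 SD, cut at about 8% in these data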
cAMP nonselect: U2OS forskolin cAMP inhibition counter-screen; shares compounds with MC4R antagonist; parental U2OS, LANCE TR-FRET; inhibition, % at 6.5 µM; hit rate 26% among 1,600; AID 602193;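 active means mean inhibition over triplicates above the low-control well mean plus 3 SD, set per campaign, cut at about 13% in these data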;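 further: signal is single emission at 671 nm which falls as cellular cAMP rises; 0% = forskolin-stimulated wells and 100% = buffer without forskolin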
MC4R antag conf: human MC4R cAMP antagonism confirmation | shares compounds with MC4R antagonist | MC4R-expressing cells, MTII-stimulated cAMP, TR-FRET | inhibition, % at 6.5 µM | hit rate 27% among 1,600 | AID 602195; in the data active means inhibition above about 29%;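 further: 0% = agonist stimulated wells alone and 100% = agonist stimulated wells plus saturating reference antagonist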
Numbers without * were called inactive. A selection: hits, their analogues and other compounds. The true share with any hit is near 4.1%.

How did O=C(CSc1nnc(CNC(=O)c2cccs2)o1)Nc1ccccc1 do in these assays?
MC4R antagonist: -6.7; ATG4B inhibitor: -8.3; MPTP block: -0.7; SMARCA2 activ: -0.2; MC4R ag barr: 1.2

Results for COc1ccccc1CNC(=O)c1oc2ccc(S(=O)(=O)N3CCCC3)cc2c1C ?
MC4R antagonist: 29.3*; ATG4B inhibitor: 0.4; MPTP block: 1.5; MC4R ag barr: -0.5; cAMP nonselect: 4.4; MC4R antag conf: 11.7

What do the screens show for `COc1ccc(N2CCCN(CC(=O)Nc3ccccc3C)CC2)cc1`?
SMARCA2 activ: -4.4

Results for CN(C)c1ccc(-c2c(-c3ccc4c(c3)OCO4)noc2-c2ccsc2)cn1 ?
MC4R antagonist: 4.1; ATG4B inhibitor: -1.1; MPTP block: -0.2; MC4R ag barr: -0.8

What do the screens show for `CCOc1ccc(C(=O)NC(=S)Nc2ccccn2)cc1[N+](=O)[O-]`?
MC4R antagonist: 5.4; ATG4B inhibitor: -0.1; MPTP block: 3.5; SMARCA2 activ: 0.5; MC4R ag barr: 2.1

What do the screens show for `CC1(C(=O)N2CCC(CO)(Cc3cccc(C(F)(F)F)c3)CC2)CC1`?
MC4R antagonist: 29.8*; ATG4B inhibitor: 4.7; MPTP block: 0.3; SMARCA2 activ: -3.7; MC4R ag barr: 2.1; cAMP nonselect: -2.1; MC4R antag conf: -17.6

What do the screens show for `CC(NC(=O)CN1CCN(c2ccc(Cl)cc2)CC1)c1ccccc1` (stereo not given)?
MC4R antagonist: -6.8; ATG4B inhibitor: -4.3; MPTP block: 0.9; SMARCA2 activ: -5.5; MC4R ag barr: 0.4

What do the screens show for `CCCCNc1ccc2c(c1)OC[C@H](Cc1ccccc1)NS2(=O)=O`?
SMARCA2 activ: -2.7

Results for O=C(Nc1ccc(F)cc1)C1CCCN(S(=O)(=O)c2cccc3nonc23)C1 (stereo not given) ?
MC4R antagonist: 31.8*; ATG4B inhibitor: 4.8; MPTP block: -1.4; SMARCA2 activ: -1.0; MC4R ag barr: 0.5; cAMP nonselect: 0.2; MC4R antag conf: 8.2

How did O=C(OCc1ccccc1F)c1cnc(Cl)c(Cl)c1 do in these assays?
MC4R antagonist: 39.6*; ATG4B inhibitor: 2.9; MPTP block: -1.1; SMARCA2 activ: -3.0; MC4R ag barr: -2.1; cAMP nonselect: 25.1*; MC4R antag conf: 38.1*

Results for [C-]#[N+][C@]12C(=O)[C@H](C=C(Cl)[C@@]1(C)C=C)C(C)(C)[C@H]1C(=O)N(C)c3cccc2c31 ?
SMARCA2 activ: -5.6

How did NC(Cc1ccc(C(F)(F)F)cc1)c1csc(Nc2nncc3ccccc23)n1 (stereo not given) do in these assays?
MC4R antagonist: 35.3*; MPTP block: 7.2; SMARCA2 activ: -7.1; MC4R ag barr: 1.6; cAMP nonselect: 21.3*; MC4R antag conf: 0.3

What do the screens show for `NC(=S)NNc1ccnc2cc(Cl)ccc12`?
MC4R antagonist: -8.4; ATG4B inhibitor: -12.1; MPTP block: -1.6; SMARCA2 activ: -0.4; MC4R ag barr: -2.0

How did CCCc1nc(SCC(=O)Nc2nc3c(s2)CCCC3)c2ccccc2n1 do in these assays?
MC4R antagonist: 35.6*; ATG4B inhibitor: -2.5; MPTP block: 19.0; SMARCA2 activ: -2.1; MC4R ag barr: 2.2; cAMP nonselect: 10.7; MC4R antag conf: 27.0

Results for Cc1cc(Nc2ccc(OC(F)F)cc2)cc(=O)n1-c1ccc(OC(F)F)cc1 ?
SMARCA2 activ: -3.0

How did COc1ccc(S(=O)(=O)NNC(=O)c2cccs2)cc1 do in these assays?
MC4R antagonist: 32.5*; ATG4B inhibitor: 2.9; MPTP block: -2.1; SMARCA2 activ: -0.9; MC4R ag barr: 0.1; cAMP nonselect: 1.4; MC4R antag conf: -5.4

How did O=C(CSc1ccccn1)N1CCOCC1 do in these assays?
MC4R antagonist: 29.4*; ATG4B inhibitor: 4.4; MPTP block: -2.3; SMARCA2 activ: 1.4; MC4R ag barr: 1.0; cAMP nonselect: 0.1; MC4R antag conf: -3.3

What do the screens show for `CCOC(=O)C1=CCN(S(=O)(=O)c2ccc(Cl)cc2)C1c1cccc(F)c1` (stereo not given)?
SMARCA2 activ: -0.2

What do the screens show for `CCC(=O)Nc1cccc(-c2nc3ccccc3o2)c1`?
MC4R antagonist: -4.9; ATG4B inhibitor: -12.9; MPTP block: 0.3; SMARCA2 activ: -1.5; MC4R ag barr: -2.2

Results for Cc1cc(/C=C2\SC(=S)N(C)C2=O)c(C)n1-c1ccc(O)cc1 ?
MC4R antagonist: 22.6; ATG4B inhibitor: 7.8; MPTP block: 38.4; SMARCA2 activ: -9.4; MC4R ag barr: 4.3

Results for CC(O)CNc1nc2c(c(=O)n(C)c(=O)n2C)n1Cc1cccc(C(F)(F)F)c1 (stereo not given) ?
MC4R antagonist: 4.2; ATG4B inhibitor: -4.0; MPTP block: 0.0; SMARCA2 activ: -2.6; MC4R ag barr: 3.5

What do the screens show for `COc1ccc(-c2csc(NC(=O)C3CC(=O)N(c4ccc5c(c4)OCCO5)C3)n2)cc1` (stereo not given)?
MC4R antagonist: 14.5; ATG4B inhibitor: -16.5; MPTP block: 4.1; SMARCA2 activ: -5.2; MC4R ag barr: 1.7

Results for Cc1ccc(C2(c3noc(CN(C)CC4CCCCO4)n3)CCCC2)cc1 (stereo not given) ?
MC4R antagonist: -7.1; ATG4B inhibitor: -7.7; MPTP block: -1.1; SMARCA2 activ: -0.8; MC4R ag barr: -0.9

How did COc1cccc(NC(=O)CN(C)C(=O)CNC(=O)c2ccc(C)s2)c1 do in these assays?
MC4R antagonist: 5.2; ATG4B inhibitor: -6.8; MPTP block: -2.5; SMARCA2 activ: -0.7; MC4R ag barr: -4.0

Results for O=C(NC(=S)Nc1cc(S(=O)(=O)N2CCOCC2)ccc1N1CCOCC1)c1ccco1 ?
MC4R antagonist: 36.6*; ATG4B inhibitor: 19.9; MPTP block: -1.8; SMARCA2 activ: -1.0; MC4R ag barr: -3.7; cAMP nonselect: 1.3; MC4R antag conf: -7.4

How did CCOC(=O)CSc1nc2c(sc(=S)n2-c2ccc(CC)cc2)c(=O)[nH]1 do in these assays?
MC4R antagonist: 30.8*; ATG4B inhibitor: 3.0; MPTP block: 3.3; SMARCA2 activ: 1.6; MC4R ag barr: 0.2; cAMP nonselect: 3.1; MC4R antag conf: -4.3

How did CCOc1cc(S(=O)(=O)NCc2cccs2)ccc1Cl do in these assays?
MC4R antagonist: 1.1; ATG4B inhibitor: 1.7; MPTP block: -4.7; SMARCA2 activ: 0.6; MC4R ag barr: 2.9

How did CCOc1ccc(C(=O)CCC(=O)NCC(=O)OCc2ccccc2)cc1OCC do in these assays?
MC4R antagonist: 31.8*; ATG4B inhibitor: -15.6; MPTP block: -0.9; SMARCA2 activ: -1.5; MC4R ag barr: 2.5; cAMP nonselect: 13.0; MC4R antag conf: 23.6

Compound activity as filed in PubChem BioAssay.
